Test results from ChEMBL document CHEMBL2046299, “Construction and functionalization of fused pyridine ring leading to novel compounds as potential antitubercular agents” (Bioorg Med Chem Lett, 2012).
Values after ≈ are worked out from the molar mass of the structure shown.

Columns and labels:
[1] = test system: Mycobacterium tuberculosis; test: Antitubercular activity against Mycobacterium tuberculosis H37Rv ATCC 27294 assessed as minimum concentration required to inhibit 90% growth after 1 week by fluorescence-based microplate Alamar Blue assay; type: functional; details: H37Rv ATCC 27294, 168 h
In short: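 M. tuberculosis H37Rv, MABA with fluorescence read-out. MIC taken as the lowest concentration cutting fluorescence by 90% relative to bacteria-only controls. Rifampicin, isoniazid and moxifloxacin served as reference compounds.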

[2] = test system: Mycobacterium tuberculosis; test: Antitubercular activity against non-replicating Mycobacterium tuberculosis assessed as minimum concentration required to inhibit 90% growth after 10 days under anaerobic condition by luciferase-based low-oxygen recovery assay; type: functional; details: for MIC90: Mycobacterium tuberculosis, 240 h
In short: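 Non-replicating M. tuberculosis, low-oxygen recovery assay with luciferase read-out, run on compounds selected from the MABA screen. MIC taken as the lowest concentration inhibiting recovery of luciferase signal by ≥90% relative to bacteria-only controls. Rifampicin, isoniazid and moxifloxacin served as references.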

[3] = (§1) Cytotoxicity against african green monkey Vero cells after 72 hrs by MTS assay; type: cell-based, Chlorocebus sabaeus; details: chlorocebus sabaeus, Vero cells; read-out: INH
Vero = test: as §1; type: cell-based, Chlorocebus sabaeus; details: Chlorocebus sabaeus, Vero, 72 h

| SMILES | MIC90 [1] | also measured |
| --- | --- | --- |
| COC(=O)c1cc(Cl)[n+]([O-])c2c1CCCCCC2 | > 50 µg/mL |  |
| COC(=O)c1cc(Cl)[n+]([O-])c2c1CCC2 | > 100 µg/mL |  |
| CCCn1c(=O)[nH]c(=O)c2c(C(=O)O)cc(=O)[nH]c21 | > 100 µg/mL |  |
| CCOC(=O)c1cc(Cl)[n+]([O-])c2ccc(F)cc12 | 10.9 µg/mL (≈ 40.4 µM) | MIC90 [2]: 13.1 µg/mL (≈ 48.6 µM) |
| Cc1ccc2c(c1)c(C(=O)O)cc(=O)n2O | > 100 µg/mL |  |
| O=C(O)c1cc(=O)n(O)c2c1CCC2 | > 100 µg/mL |  |
| O=C(O)c1cc(=O)[nH]c2ccc(F)cc12 | > 50 µg/mL |  |
| COC(=O)c1cc(Cl)[n+]([O-])c2c1CCCC2 | > 100 µg/mL |  |
| O=C(O)c1cc(Cl)[n+]([O-])c2c1CCCC2 | > 100 µg/mL |  |
| Cc1ccc2[nH]c(=O)cc(C(=O)O)c2c1 | > 50 µg/mL |  |
| NNC(=O)c1cc(=O)[nH]c2ccc(F)cc12 | > 100 µg/mL |  |
| O=C(O)c1cc(Cl)[n+]([O-])c2ccc(F)cc12 | > 100 µg/mL |  |
| NNC(=O)c1ccncc1 [ISONIAZID] | 0.33 µg/mL (≈ 2.41 µM) | inhibition (INH) [2]: 84%; MIC90 [2]: > 128 µg/mL |
| COC(=O)c1cc(C)n(O)c(=O)c1 | > 100 µg/mL |  |
| O=C(O)c1cc(O)nc2ccccc12 | > 50 µg/mL |  |
| Cc1cc(C(=O)O)cc(=O)[nH]1 | > 50 µg/mL |  |
| Cc1cc(C(=O)O)cc(=O)n1O | > 50 µg/mL |  |
| CCOc1cc(C(=O)O)c2c([n+]1[O-])CCCC2 | > 100 µg/mL |  |
| O=C(O)c1cc(Cl)[n+]([O-])c2c1CCCCCC2 | > 100 µg/mL |  |
| NNC(=O)c1cc(=O)[nH]c2ccccc12 | > 100 µg/mL |  |
| O=C(O)c1cc(=O)n(O)c2ccccc12 | > 100 µg/mL |  |
| O=C(O)c1cc(=O)[nH]c2c1CCC2 | > 50 µg/mL |  |
| O=C(O)c1cc(=O)[nH]c2ccc([N+](=O)[O-])cc12 | > 50 µg/mL |  |

| SMILES | MIC90 [1] | also measured |
| --- | --- | --- |
| Cc1ccc2c(c1)c(C(=O)O)cc(Cl)[n+]2[O-] | > 100 µg/mL |  |
| CO[C@H]1/C=C/O[C@@]2(C)Oc3c(C)c(O)c4c(O)c(c(/C=N/N5CCN(C)CC5)c(O)c4c3C2=O)NC(=O)/C(C)=C\C=C\[C@H](C)[C@H](O)[C@@H](C)[C@@H](O)[C@@H](C)[C@H](OC(C)=O)[C@@H]1C [RIFAMPIN] | 0.05 µg/mL (≈ 0.0608 µM) |  |
| NNC(=O)c1cc(=O)[nH]c2c1CCCC2 | > 100 µg/mL |  |
| O=C(O)c1cc(Cl)[n+]([O-])c2ccccc12 | > 100 µg/mL |  |
| CCCn1c(=O)[nH]c(=O)c2c(C(=O)O)cc(Cl)nc21 | 91.7 µg/mL (≈ 323 µM) |  |
| CCOC(=O)c1cc(Cl)[n+]([O-])c2ccc(C)cc12 | 4.33 µg/mL (≈ 16.3 µM) | cytotoxicity at 72 h [3]: 96%; IC50 (Vero): < 8 µg/mL; MIC90 [2]: 3.65 µg/mL (≈ 13.7 µM) |
| CCOc1cc(C(=O)O)cc(OCC)[n+]1[O-] | > 100 µg/mL |  |
| CCOc1cc(C(=O)O)c2c([n+]1[O-])CCC2 | > 100 µg/mL |  |
| CCOC(=O)c1cc(Cl)[n+]([O-])c2ccccc12 | 9.2 µg/mL (≈ 36.6 µM) | MIC90 [2]: 7.3 µg/mL (≈ 29 µM) |
| O=C(O)c1cc(=O)[nH]c2c1CCCC2 | > 50 µg/mL |  |
| O=C(O)c1cc(=O)n(O)c2ccc(F)cc12 | > 100 µg/mL |  |
| COC(=O)c1cc(C)[n+]([O-])c(Cl)c1 | > 100 µg/mL |  |
| O=C(O)c1cc(=O)[nH]c2c1CCCCCC2 | > 50 µg/mL |  |
| O=C(O)c1cc(O)nc(O)c1 [CITRAZINIC ACID] | > 50 µg/mL |  |
| NNC(=O)c1cc(=O)[nH]c2ccc([N+](=O)[O-])cc12 | > 100 µg/mL |  |
| COc1c(N2C[C@@H]3CCCN[C@@H]3C2)c(F)cc2c(=O)c(C(=O)O)cn(C3CC3)c12 [MOXIFLOXACIN] | 0.39 µg/mL (≈ 0.972 µM) | MIC90 [2]: 15.9 µg/mL (≈ 39.7 µM) |
| O=C(O)c1cc(O)n(O)c(=O)c1 | > 100 µg/mL |  |
| O=C(O)c1cc(Cl)[n+]([O-])c2c1CCC2 | > 50 µg/mL |  |
| Cc1cc(C(=O)O)cc(Cl)[n+]1[O-] | > 100 µg/mL |  |
| Cc1ccc2[nH]c(=O)cc(C(=O)NN)c2c1 | > 100 µg/mL |  |
| O=C(O)c1cc(=O)n(O)c2c1CCCC2 | > 100 µg/mL |  |
| NNC(=O)c1cc(=O)[nH]c2c1CCC2 | > 100 µg/mL |  |
